Measured values published in ChEMBL document CHEMBL1129668 (J Med Chem, 1996).

Assays:
[1] = target: Sodium-dependent dopamine transporter (Rattus norvegicus, UniProt P23977); test: In vitro binding affinity towards dopamine transporter in rat striatal membranes by […] displacement.; format: cell membranes, Striatum, Membrane
Outline: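 Crude membranes of rat corpus striatum in Tris-citrate buffer (pH 7.4) with Na+ and Mg2+ (4 mM). Six concentrations, duplicate; computer-fit IC50 converted to Ki via Cheng–Prusoff relation using radioligand K_d.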

[2] = target: Norepinephrine transporter (Rattus norvegicus, UniProt Q9WTR4); test: In vitro binding affinity towards Norepinephrine transporter rat cerebral cortical homogenates by [3H]nisoxetine displacement.
Sequence of Norepinephrine transporter (Q9WTR4 whole entry): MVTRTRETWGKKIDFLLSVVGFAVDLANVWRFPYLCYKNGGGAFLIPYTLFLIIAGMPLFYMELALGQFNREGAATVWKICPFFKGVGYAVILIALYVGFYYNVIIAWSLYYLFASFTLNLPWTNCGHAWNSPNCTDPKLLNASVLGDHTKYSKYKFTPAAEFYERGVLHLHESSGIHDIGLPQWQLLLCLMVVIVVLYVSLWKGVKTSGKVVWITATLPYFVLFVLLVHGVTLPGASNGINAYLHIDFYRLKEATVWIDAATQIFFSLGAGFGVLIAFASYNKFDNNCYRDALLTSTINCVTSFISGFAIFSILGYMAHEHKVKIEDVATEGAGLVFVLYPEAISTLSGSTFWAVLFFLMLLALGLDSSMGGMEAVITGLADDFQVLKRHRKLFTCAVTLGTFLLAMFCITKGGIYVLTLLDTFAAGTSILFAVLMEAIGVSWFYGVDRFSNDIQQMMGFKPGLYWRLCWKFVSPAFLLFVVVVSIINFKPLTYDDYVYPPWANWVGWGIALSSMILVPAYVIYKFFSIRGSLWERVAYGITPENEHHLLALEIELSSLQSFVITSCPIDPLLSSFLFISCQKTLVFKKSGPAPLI
Outline: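 Crude membrane fraction of rat frontoparietal cerebral cortex in 50 mM Tris-HCl (pH 7.4) with Na+, K+ (5 mM). Typically six concentrations in duplicate; curves computer-fit for IC50, converted to Ki = IC50/(1 + [L]/K_d).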

[3] = target: Sodium-dependent serotonin transporter (Rattus norvegicus, UniProt P31652); test: In vitro binding affinity towards serotonin transporter in rat cerebral cortical homogenates by [3H]paroxetine displacement.
Sequence of Sodium-dependent serotonin transporter (P31652 whole entry): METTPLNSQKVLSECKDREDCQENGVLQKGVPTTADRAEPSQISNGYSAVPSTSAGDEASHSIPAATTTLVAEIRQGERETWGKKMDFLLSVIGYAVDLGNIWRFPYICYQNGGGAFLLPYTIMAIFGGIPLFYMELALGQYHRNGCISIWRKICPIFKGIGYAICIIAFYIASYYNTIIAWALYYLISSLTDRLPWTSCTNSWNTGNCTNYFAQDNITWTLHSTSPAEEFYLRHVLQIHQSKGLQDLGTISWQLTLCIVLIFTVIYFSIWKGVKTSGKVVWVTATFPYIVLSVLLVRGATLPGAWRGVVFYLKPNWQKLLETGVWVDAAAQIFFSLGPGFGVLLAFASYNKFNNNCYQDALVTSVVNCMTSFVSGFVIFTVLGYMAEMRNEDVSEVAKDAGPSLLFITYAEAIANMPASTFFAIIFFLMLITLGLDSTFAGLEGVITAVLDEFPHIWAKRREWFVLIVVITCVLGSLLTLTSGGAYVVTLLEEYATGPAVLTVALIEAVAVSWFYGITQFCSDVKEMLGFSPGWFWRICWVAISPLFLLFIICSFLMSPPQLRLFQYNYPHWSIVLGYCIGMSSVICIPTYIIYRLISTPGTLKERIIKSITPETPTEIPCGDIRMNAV

[4] = target: Monoamine transporters; Norepininephrine & dopamine (Rattus norvegicus) (UniProt P23977+Q9WTR4); test: Selectivity for Dopamine and Norepinephrine transporters; format: protein assay
[5] = target: Monoamine transporters; serotonin & dopamine (Rattus norvegicus) (UniProt P31652+P23977); test: Selectivity for Dopamine and Serotonin transporters; format: protein assay
Sequence of Monoamine transporters; serotonin & dopamine (Rattus norvegicus) (P23977 whole entry, looked up): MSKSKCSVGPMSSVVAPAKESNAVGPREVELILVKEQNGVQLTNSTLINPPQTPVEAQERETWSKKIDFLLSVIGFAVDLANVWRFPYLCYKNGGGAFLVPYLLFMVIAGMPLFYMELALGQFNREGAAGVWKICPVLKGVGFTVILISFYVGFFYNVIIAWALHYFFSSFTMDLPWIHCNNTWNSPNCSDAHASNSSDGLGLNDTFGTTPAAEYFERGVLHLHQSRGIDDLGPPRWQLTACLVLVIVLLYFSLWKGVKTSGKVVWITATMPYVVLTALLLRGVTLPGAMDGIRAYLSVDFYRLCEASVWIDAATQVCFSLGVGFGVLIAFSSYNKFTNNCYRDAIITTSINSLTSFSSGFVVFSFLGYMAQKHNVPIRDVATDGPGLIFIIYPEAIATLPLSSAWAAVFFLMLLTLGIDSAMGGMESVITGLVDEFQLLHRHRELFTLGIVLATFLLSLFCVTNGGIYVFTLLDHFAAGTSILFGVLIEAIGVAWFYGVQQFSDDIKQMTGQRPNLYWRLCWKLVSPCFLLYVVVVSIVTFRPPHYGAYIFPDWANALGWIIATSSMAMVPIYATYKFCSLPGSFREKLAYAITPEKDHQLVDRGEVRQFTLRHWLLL
Sequence of Monoamine transporters; serotonin & dopamine (Rattus norvegicus) (P31652 whole entry, looked up): as the sequence (P31652 whole entry) above

Sequence of Sodium-dependent dopamine transporter (P23977 whole entry): as the sequence (P23977 whole entry, looked up) above

Compound: COC(=O)C1C(c2ccc(I)cc2)CC2CCC1N2C(=O)C(C)C (stereo unspecified)
- Ki [1]: 2100 nM
- Ki [2]: > 10000 nM
- Ki [3]: 102 nM
- Selectivity [4]: > 4.8
- Selectivity [5]: 0.049

Compound: COC(=O)C1C(c2ccc(I)cc2)CC2CCC1N2C (stereo unspecified)
- Ki [1]: 1.4 nM
- Ki [2]: 2.8 nM
- Selectivity [4]: 2
- Selectivity [5]: 0.32

Compound: COC(=O)C1C(c2ccc(I)cc2)CC2CCC1N2CCCF (stereo unspecified)
- Ki [1]: 3.5 nM
- Ki [2]: 63 nM
- Ki [3]: 0.11 nM
- Selectivity [4]: 18
- Selectivity [5]: 0.032

Compound: COC(=O)CN1C2CCC1C(C(=O)OC)C(c1ccc(I)cc1)C2 (stereo unspecified)
- Ki [1]: 11.9 nM
- Ki [2]: 29.1 nM
- Ki [3]: 0.81 nM
- Selectivity [4]: 2.5
- Selectivity [5]: 0.068

Compound: COC(=O)C1C(c2ccc(I)cc2)CC2CCC1N2CC(F)F (stereo unspecified)
- Ki [1]: 15.1 nM
- Ki [2]: > 5000 nM
- Ki [3]: 9.6 nM
- Selectivity [4]: > 330
- Selectivity [5]: 0.636

Compound: COC(=O)C1C(c2ccc(I)cc2)CC2CCC1N2CCCI (stereo unspecified)
- Ki [1]: 38.9 nM
- Ki [2]: 5000 nM
- Ki [3]: 8.84 nM
- Selectivity [4]: 129
- Selectivity [5]: 0.227

Compound: COC(=O)C1C(c2ccc(I)cc2)CC2CCC1N2CCCCl (stereo unspecified)
- Ki [1]: 3.1 nM
- Ki [2]: 96 nM
- Ki [3]: 0.32 nM
- Selectivity [4]: 31
- Selectivity [5]: 0.1

Compound: COC(=O)[C@@H]1C2CCC(C[C@@H]1c1ccc(I)cc1)N2CC(=O)N(C)C (stereo partly specified)
- Ki [1]: 12.2 nM
- Ki [2]: 522 nM
- Ki [3]: 6.4 nM
- Selectivity [4]: 42.8
- Selectivity [5]: 0.524

Compound: COC(=O)C1C(c2ccc(I)cc2)CC2CCC1N2CCF (stereo unspecified)
- Ki [1]: 4 nM
- Ki [2]: 93 nM
- Ki [3]: 0.14 nM
- Selectivity [4]: 23.2
- Selectivity [5]: 0.035

Compound: COC(=O)C1C(c2ccc(I)cc2)CC2CCC1N2CCCO (stereo unspecified)
- Ki [1]: 5.39 nM
- Ki [2]: 217 nM
- Ki [3]: 2.5 nM
- Selectivity [4]: 40.3
- Selectivity [5]: 0.463

Compound: COC(=O)C1C(c2ccc(I)cc2)CC2CCC1N2CCCOS(C)(=O)=O (stereo unspecified)
- Ki [1]: 36.3 nM
- Ki [2]: 5000 nM
- Ki [3]: 17.3 nM
- Selectivity [4]: 138
- Selectivity [5]: 0.477

Compound: COC(=O)C1C(c2ccc(I)cc2)CC2CCC1N2CCCBr (stereo unspecified)
- Ki [1]: 2.56 nM
- Ki [2]: 164 nM
- Ki [3]: 0.35 nM
- Selectivity [4]: 64.1
- Selectivity [5]: 0.137

Compound: COC(=O)C1C(c2ccc(I)cc2)CC2CCC1N2CC1CC1 (stereo unspecified)
- Ki [1]: 4.3 nM
- Ki [2]: 198 nM
- Ki [3]: 1.3 nM
- Selectivity [4]: 45.6
- Selectivity [5]: 0.302

Compound: COC(=O)[C@@H]1C2CCC(C[C@@H]1c1ccc(I)cc1)N2CCCN1C(=O)c2ccccc2C1=O (stereo partly specified)
- Ki [1]: 9.1 nM
- Ki [2]: 73.7 nM
- Ki [3]: 0.59 nM
- Selectivity [4]: 8.1
- Selectivity [5]: 0.065

Compound: COC(=O)[C@H]1[C@@H](c2ccc(F)cc2)C[C@H]2CC[C@H]1N2C
- Ki [2]: 635 nM
- Ki [3]: 181 nM

Compound: COC(=O)C1C(c2ccc(I)cc2)CC2CCC1N2CC(OC)OC (stereo unspecified)
- Ki [1]: 6.8 nM
- Ki [2]: 110 nM
- Ki [3]: 1.69 nM
- Selectivity [4]: 16.2
- Selectivity [5]: 0.249

Compound: CC(C)OC(=O)C1C(c2ccc(I)cc2)CC2CCC1N2CCCF (stereo unspecified)
- Ki [1]: 1.2 nM
- Ki [2]: 10000 nM
- Ki [3]: 48.7 nM
- Selectivity [4]: 8300
- Selectivity [5]: 40.6

Compound: CC(C)OC(=O)C1C(c2ccc(I)cc2)CC2CCC1N2CCF (stereo unspecified)
- Ki [1]: 4.4 nM
- Ki [2]: > 10000 nM
- Ki [3]: 21.7 nM
- Selectivity [4]: > 2300
- Selectivity [5]: 4.9
